These results are taken from ChEMBL document CHEMBL1240329, “Identification and mechanistic characterization of low-molecular-weight inhibitors for HuR” (Nat Chem Biol, 2007).

The term Kd denotes the free concentration of one partner at which half of the binding sites on the other are occupied at equilibrium, for simple one-to-one binding. By IC50 is commonly meant the concentration that inhibits the measured activity by half. High values mean lower potency, low ones higher potency.

For data set [1], the system named is PBMC. The data set is described as follows: Inhibition of HuR in anti-CD3 and anti-CD28-stimulated human PBMC assessed as reduction of cytoplasmic protein level after 48 hrs by confocal microscopy. The class given is functional, cell-based.
Data set [2] concerns Monocyte. The data set is described as follows: Inhibition of COX-2 gene expression in LPS/INF-gamma-stimulated human primary monocytes up to 30 uM by RT-PCR analysis. Type of data set: functional.
For data set [3], the system named is Monocyte. The data set is described as follows: Inhibition of IL-6 gene expression in LPS/INF-gamma-stimulated human primary monocytes up to 30 uM by RT-PCR analysis. The class given is functional.
The subject of data set [4] is Monocyte. Kind of data set: Inhibition of IL1-beta expression in LPS/INF-gamma-stimulated human primary monocytes by ELISA. Type of data set: functional.
The subject of data set [5] is Monocyte. The data set is described as follows: Inhibition of IL1-beta expression in LPS/INF-gamma-stimulated human primary monocytes up to 30 uM by ELISA. The class given is functional. A general note: An ELISA detects its analyte on a solid surface through an enzyme-linked reagent.
Data set [6] has as its system Monocyte. The data set is described as follows: Inhibition of COX-2 expression in LPS/INF-gamma-stimulated human primary monocytes up to 30 uM by ELISA. Type of data set: functional.
Data set [7] relates to Monocyte. Kind of data set: Inhibition of IL-6 expression in LPS/INF-gamma-stimulated human primary monocytes up to 30 uM by ELISA. The class given is functional.
For data set [8], the target named is T1, ELAV-like protein 1 (Homo sapiens, UniProt Q15717). Kind of data set: Inhibition of recombinant HuR RRM1/RRM2 domain assessed as protein interaction with TMR-labeled A/U-rich element of IL-2 by confocal fluctuation spectroscopy. The method in brief:
(§1)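 Binding followed as fluorescence anisotropy by 2D-FIDA, converted to fraction bound. Inhibition curves simulated from the fitted HuR–RNA Kd, with actual RNA, HuR and compound levels as boundary conditions. Ten measurements averaged; at least three independent experiments.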

In data set [9] the target is T1, ELAV-like protein 1. Kind of data set: Inhibition of recombinant HuR RRM1/RRM2 domain assessed as protein interaction with TMR-labeled A/U-rich element of TNFalpha by confocal fluctuation spectroscopy. In outline:
as §1

Data set [10] has as its target T1, ELAV-like protein 1. The data set is described as follows: Inhibition of recombinant full length HuR assessed as inhibition of protein-IL-2 A/U-rich element interaction-associated release of particle number at 2 uM by 2D-FIDA.
Data set [11] relates to PBMC. Kind of data set: Inhibition of HuR in anti-CD3 and anti-CD28-stimulated human PBMC assessed as reduction of cytoplasmic protein level at 25 uM after 48 hrs by confocal microscopy. The class given is functional, cell-based.
The nature of data set [12]: Cytotoxicity against human PBMC assessed as cell viability at 25 uM after 48 hrs relative control. The class given is cell-based. To be noted: read-out: Activity. In outline:
(§2)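 Freshly isolated human PBMCs activated with soluble anti-CD3 plus anti-CD28 and exposed to compound for 48 h. Viability expressed as percent of DMSO control.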

For data set [13], the system named is Monocyte. Kind of data set: Inhibition of IL1-beta gene expression in LPS/INF-gamma-stimulated human primary monocytes by RT-PCR analysis.
In data set [14] the test system is Monocyte. Kind of data set: Inhibition of COX-2 gene expression in LPS/INF-gamma-stimulated human primary monocytes by RT-PCR analysis.
Data set [15] concerns Monocyte. Kind of data set: Inhibition of IL-6 gene expression in LPS/INF-gamma-stimulated human primary monocytes by RT-PCR analysis.
Data set [16] concerns the target T1, ELAV-like protein 1. The data set is described as follows: Inhibition of recombinant HuR RRM1/RRM2 domain assessed as protein dimerization with TMR-labeled A/U-rich element of TNFalpha by confocal fluctuation spectroscopy.
For data set [17], the target named is T1, ELAV-like protein 1. The data set is described as follows: Inhibition of recombinant HuR RRM1/RRM2 domain assessed as protein dimerization with TMR-labeled A/U-rich element of IL-2 by confocal fluctuation spectroscopy.
For data set [18], the target named is T1, ELAV-like protein 1. Kind of data set: Binding affinity recombinant HuR RRM1/RRM2 domain by confocal fluctuation spectroscopy. The method in brief:
as §1

Data set [19] has as its system Monocyte. Kind of data set: Inhibition of COX-2 expression in LPS/INF-gamma-stimulated human primary monocytes by ELISA. Type of data set: functional.
The test system of data set [20] is Monocyte. The data set is described as follows: Inhibition of IL-6 expression in LPS/INF-gamma-stimulated human primary monocytes by ELISA. Type of data set: functional.
The target in data set [21] is Myosin light chain kinase, smooth muscle (Homo sapiens, UniProt Q15746). The data set is described as follows: Inhibition of MYLK.
Sequence of Myosin light chain kinase, smooth muscle (Q15746 whole entry): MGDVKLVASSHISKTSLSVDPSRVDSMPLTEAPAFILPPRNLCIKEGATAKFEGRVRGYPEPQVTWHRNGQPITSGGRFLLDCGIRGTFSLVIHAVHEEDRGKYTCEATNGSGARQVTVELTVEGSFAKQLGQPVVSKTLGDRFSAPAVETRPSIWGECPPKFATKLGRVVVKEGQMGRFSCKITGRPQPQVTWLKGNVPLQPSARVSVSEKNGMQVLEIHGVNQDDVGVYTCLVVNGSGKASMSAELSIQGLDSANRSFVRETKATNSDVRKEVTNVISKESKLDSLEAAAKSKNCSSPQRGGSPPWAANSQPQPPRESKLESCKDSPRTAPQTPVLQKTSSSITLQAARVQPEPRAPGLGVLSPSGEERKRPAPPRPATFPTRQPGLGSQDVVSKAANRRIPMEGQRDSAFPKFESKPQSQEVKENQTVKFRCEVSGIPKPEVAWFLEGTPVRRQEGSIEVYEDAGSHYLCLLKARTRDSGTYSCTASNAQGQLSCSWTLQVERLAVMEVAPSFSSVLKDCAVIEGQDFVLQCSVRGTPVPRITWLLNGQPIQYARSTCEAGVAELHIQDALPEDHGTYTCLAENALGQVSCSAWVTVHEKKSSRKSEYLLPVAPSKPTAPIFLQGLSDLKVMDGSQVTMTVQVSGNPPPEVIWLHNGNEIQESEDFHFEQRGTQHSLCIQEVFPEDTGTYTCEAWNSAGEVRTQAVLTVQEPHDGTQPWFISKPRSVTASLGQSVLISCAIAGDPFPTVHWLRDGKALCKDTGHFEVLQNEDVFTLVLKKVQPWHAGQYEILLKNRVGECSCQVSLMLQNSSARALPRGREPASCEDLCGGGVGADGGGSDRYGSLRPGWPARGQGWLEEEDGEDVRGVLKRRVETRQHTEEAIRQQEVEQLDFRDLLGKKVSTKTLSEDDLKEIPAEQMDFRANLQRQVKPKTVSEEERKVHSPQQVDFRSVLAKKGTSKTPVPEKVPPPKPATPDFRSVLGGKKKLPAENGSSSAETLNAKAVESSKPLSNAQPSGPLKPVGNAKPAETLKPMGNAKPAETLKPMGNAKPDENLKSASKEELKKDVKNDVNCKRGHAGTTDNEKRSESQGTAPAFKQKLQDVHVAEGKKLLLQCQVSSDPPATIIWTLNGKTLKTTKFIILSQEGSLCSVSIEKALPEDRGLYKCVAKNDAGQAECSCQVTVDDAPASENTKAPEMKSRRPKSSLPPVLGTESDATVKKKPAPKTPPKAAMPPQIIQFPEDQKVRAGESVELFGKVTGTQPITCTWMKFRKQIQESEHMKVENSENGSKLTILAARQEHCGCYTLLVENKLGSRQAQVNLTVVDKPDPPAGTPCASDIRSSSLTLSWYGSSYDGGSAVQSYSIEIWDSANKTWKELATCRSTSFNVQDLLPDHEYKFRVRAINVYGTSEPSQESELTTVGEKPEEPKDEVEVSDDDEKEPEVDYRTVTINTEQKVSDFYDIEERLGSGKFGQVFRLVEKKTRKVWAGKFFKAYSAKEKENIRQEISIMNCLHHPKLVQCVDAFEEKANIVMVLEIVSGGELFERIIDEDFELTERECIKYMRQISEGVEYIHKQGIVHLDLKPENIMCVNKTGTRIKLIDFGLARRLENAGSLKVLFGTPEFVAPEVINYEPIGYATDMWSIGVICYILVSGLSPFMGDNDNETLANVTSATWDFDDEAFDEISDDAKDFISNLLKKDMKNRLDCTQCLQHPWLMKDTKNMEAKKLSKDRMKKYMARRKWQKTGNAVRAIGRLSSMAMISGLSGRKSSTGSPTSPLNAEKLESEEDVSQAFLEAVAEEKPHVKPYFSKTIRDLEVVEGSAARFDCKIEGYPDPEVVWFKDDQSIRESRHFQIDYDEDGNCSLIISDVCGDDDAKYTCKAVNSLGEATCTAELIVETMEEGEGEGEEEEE
Data set [22] is described as follows: Cytotoxicity against human PBMC assessed as cell viability at 50 uM after 48 hrs relative control. The class given is cell-based. To be noted: read-out: Activity. In outline:
as §2

Data set [23] relates to Monocyte. Kind of data set: Inhibition of IL1-beta gene expression in LPS/INF-gamma-stimulated human primary monocytes up to 30 uM by RT-PCR analysis. Type of data set: functional.

Activity calls are given as the source filed them. No cut-off for these calls is given here.

T1 sequence (Q15717 whole entry, the tested form may be a part): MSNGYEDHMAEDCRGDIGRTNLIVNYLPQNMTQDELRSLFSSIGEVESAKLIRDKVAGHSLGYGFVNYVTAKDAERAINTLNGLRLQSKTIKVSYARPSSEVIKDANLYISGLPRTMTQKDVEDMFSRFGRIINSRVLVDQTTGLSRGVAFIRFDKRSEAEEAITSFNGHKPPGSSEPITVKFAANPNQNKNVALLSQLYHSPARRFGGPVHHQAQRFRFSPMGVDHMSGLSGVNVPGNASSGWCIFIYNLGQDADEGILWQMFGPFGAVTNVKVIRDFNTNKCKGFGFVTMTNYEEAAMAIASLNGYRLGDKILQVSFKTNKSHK

On to `Cc1cc(O)cc2cc3c(c(O)c12)C(=O)CCC3O` (stereo unspecified), for which the inhibition entry in the data set on PBMC [1] is “inactive”.
With `Cc1cc(O)cc2oc(Cc3cc(O)cc(=O)o3)cc(=O)c12`, the inhibition result with Monocyte [2], in the data set on Monocyte [3], in the data set with Monocyte [4], in the data set with Monocyte [5], in the data set on Monocyte [6] and with Monocyte [7] was “inactive” in each case.
For `Cc1occ2c1C(=O)c1c(O)ccc(O)c1C2`, the Kd on ELAV-like protein 1 [8] is 0.23 µM; at ELAV-like protein 1 [9] it was 0.014 µM; at ELAV-like protein 1 [16], 0.0001 µM; at ELAV-like protein 1 [17] it was 0.0001 µM; on ELAV-like protein 1 [18] it was 0.42 µM. Besides, the inhibition entry at ELAV-like protein 1 [10] is “Active”. Moreover, in the data set on PBMC [11], the inhibition entry is “inactive”. The viability at 48 h, 25 µM in [12] came to 94%. The IC50 in the data set on Monocyte [13] is 3.7 µM; with Monocyte [14], 2.1 µM; in the data set on Monocyte [15], 2.4 µM; in data set [21] it was 10 µM. The inhibition result with Monocyte [4], with Monocyte [19] and in the data set with Monocyte [20] was “Dose-dependent effect” each time.
As for `Cc1cc(O)c2c(O)cccc2c1-c1cc(=O)cc(O)o1` [DEHYDROMUTACTIN], the inhibition entry in the data set on PBMC [1] is “Dose-dependent effect”. Also, the viability at 48 h, 50 µM in data set [22] amounted to 97%. For the same compound, the inhibition result with Monocyte [23], with Monocyte [2], in the data set with Monocyte [3], in the data set with Monocyte [4], in the data set on Monocyte [5] and with Monocyte [6] was “inactive” throughout. Besides, the inhibition result with Monocyte [7] was “inactive”.
